sdo1 growth: sdo1-depleted yeast growth rescue | S. cerevisiae sdo1-depleted JHY4D growth rescue, OD600 30 h; hits give high values; pdr5 snq2 efflux-pump mutant strain | 140,000 tested, 0.21% active | AID 817 | z-score at 10 µM;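 active = z-score above 3 at both the 24 hr and the 30 hr optical density reads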;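 note: z-score against mean and SD of all compound wells on the same plate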
NF-kB expr up: raises NF-kB expression in human neuronal cells. NF-kB reporter expression; hits give high values. 190,000 tested, 1.6% active. AID 1239. fold change at 12.5 µM; in the data active = fold change above about 3.3
STAT1 act: STAT1 signaling activation. NIH 3T3 STAT1-luciferase reporter, IFN-gamma, luminescence; 100% = IFN-gamma alone, no compound. activation (% of control), % at 5.5 µM. 200,000 tested, 2.6% active. AID 932;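 active = activation above the screen-wide mean activation plus 3 SD, cut at about 130% in these data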;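 note: raw ratio to IFN-gamma control signal so 100% means no change and 0% no light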
FLuc inhib CS: counter-screen for luciferase assay inhibitors: firefly luciferase inhibition | P08659 | ATPLite firefly luciferase biochemical luminescence, 10 min | inhibition, % at 10 µM | 200,000 tested, 1.5% active | AID 1006;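 active = inhibition above about 50% when tested at 10 µM, limit read from the data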
Target sequence (P08659 whole entry, looked up): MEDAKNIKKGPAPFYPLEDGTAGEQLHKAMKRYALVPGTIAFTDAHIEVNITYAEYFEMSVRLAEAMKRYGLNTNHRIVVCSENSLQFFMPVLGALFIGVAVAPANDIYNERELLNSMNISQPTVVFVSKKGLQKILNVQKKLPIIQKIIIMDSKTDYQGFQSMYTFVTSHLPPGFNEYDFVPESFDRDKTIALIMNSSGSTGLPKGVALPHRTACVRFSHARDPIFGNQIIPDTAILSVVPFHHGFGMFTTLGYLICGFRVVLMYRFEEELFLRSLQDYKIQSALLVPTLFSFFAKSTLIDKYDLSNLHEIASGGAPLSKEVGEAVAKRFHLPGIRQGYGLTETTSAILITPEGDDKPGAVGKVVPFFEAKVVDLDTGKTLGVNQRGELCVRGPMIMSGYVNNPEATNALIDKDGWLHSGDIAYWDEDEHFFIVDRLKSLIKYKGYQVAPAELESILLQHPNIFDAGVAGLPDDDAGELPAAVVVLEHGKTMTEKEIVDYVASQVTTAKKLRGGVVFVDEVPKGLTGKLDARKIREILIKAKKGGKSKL
FLuc act counter: affects firefly luciferase, flagging false hits in luciferase stimulation screens; ATPlite luciferase biochemical, luminescence, 10 min; 0 = ATP-free wells, 1 = DMSO control; P08659; activation factor at 10 µM; 200,000 tested, under 10 active;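 active = luciferase activation factor, scaled between plate controls, of at least 2 with compound at 10 µM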
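Assay system: Luciferase/luciferin reagent mix; Medium: PBS as buffer for the ATP substrate; Dosing: test compounds dosed from 2 mM stocks in 100% DMSO; Times: 10 min, room temperature; Signal: luminescence from luciferase reaction; Read-out: luciferase activation; Controls: No-ATP low control, compound-free enzyme-plus-ATP high control.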
APP 5'UTR act: APP 5'UTR luciferase reporter activation; SH-SY5Y APP 5'UTR luciferase reporter, luminescence; zero percent = DMSO vehicle wells; activation, % at 2 µM; 190,000 tested, 1% active;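 active = activation above a set limit, based on mean plus 3 SD of controls, cut at about 140% in these data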
Active calls of the source: *; nt = no result given. Hits are enriched below; roughly 4.3% of the tested compounds scored in any of these assays.

SMILES	sdo1 growth	NF-kB expr up	STAT1 act	FLuc inhib CS	FLuc act counter	APP 5'UTR act
Cc1ccc(S(=O)(=O)NCCC(=O)NCc2ccco2)cc1	1.47	1.18	94.6	-7.0	1.1	14.1
Cc1ccnc(NC(=O)COc2ccccc2[N+](=O)[O-])c1	nt	1.05	108.1	80.9*	0.2	149.8*
O=C(/C=C/c1cccs1)Nc1scc(-c2ccccc2)c1C(=O)O	nt	2.26	98.6	80.7*	0.2	120.1
Cc1nc2ccccn2c1C(=O)NC1CCCc2ccccc21 (stereo unspecified)	nt	0.7	78.6	-5.1	1.1	-0.1
O=C(CSc1cccc[n+]1[O-])c1cc2ccccc2o1	1.06	4.21*	112.3	-0.8	1	30.8
Cc1csc(=NC(=O)c2ccccc2)n1C	0.97	3.63*	126.9	31.4	0.7	101.6
CN(C)/C=N/C(=S)Nc1ccc(Br)cc1F	2.19	2.25	129.9*	7.0	0.9	5.5
S=C(Nc1ccc(Cl)c(Cl)c1)N1CCOCC1	0	1.26	103.5	-1.7	1	-17.6
CCn1ccc(C(=O)Nc2cccc(Cl)c2)n1	nt	2.26	141.0*	22.1	0.8	50.8
Cc1cc(NC(=O)/C=C/c2ccccc2Cl)n(-c2nc3ccccc3[nH]2)n1	-0.55	1.27	102.7	75.6*	0.2	73.6
Cn1cnnc1SCC(=O)NC1CCCCC1	nt	1.41	98.6	-3.3	1	7.3
N/C(=N\OC(=O)C12CC3CC(CC(C3)C1)C2)c1ccccn1	-0.67	1.85	142.4*	66.0*	0.3	13.9
CC(C)(C)c1ccc(C(=O)CS(=O)(=O)c2ccccc2)cc1	-1.08	0.86	97.5	54.2*	0.5	139.9*
CCN(CC)c1ccc(/C=N/NC(=O)c2cnccn2)cc1	nt	2.6	132.5*	66.2*	0.3	-73.7
Cc1cc2oc(=O)cc(CN3CCN(S(=O)(=O)c4cccs4)CC3)c2cc1C	-0.25	0.42	103.1	-8.7	1.1	-16.1
CC(C)CCNC(=O)C(=O)Nc1ccccc1	nt	2.95	128.6*	9.5	0.9	130.1
COc1ccccc1N1CCN(C(=O)Cn2nc3n(C)c4ccccc4n3c(=O)c2=O)CC1	nt	0.93	104.0	-1.5	1	-2.6
CCc1ccc(OCC(=O)N/N=C(\C)c2ccc(-n3ccnc3)cc2)cc1	-0.88	1.12	103.7	72.3*	0.3	8.8
COc1cccc(C(=O)Nc2cnn(C(C)C)c2)c1	nt	2.1	125.3	23.3	0.8	57.0
Cc1cc(NC(=O)c2ccc3c(c2)OCO3)no1	-0.32	2.89	117.6	61.7*	0.4	92.1
CCOc1ccc(NC(=O)Nc2cc(C)ccc2F)cc1	-1.48	2.38	128.9*	19.8	0.8	130.9
CC1(C)Cc2nc3sc(C(=O)NCCCO)c(N)c3cc2CS1	nt	1.87	118.6	11.7	0.9	49.4
COc1ccc(Nc2nc(C)c3ccccc3n2)cc1	-0.21	2.96	134.1*	22.7	0.8	97.8
CCOC(=O)N1CCN(c2cc(=O)n(-c3cccc(C)c3)c(=O)[nH]2)CC1	nt	0.93	88.5	-7.2	1.1	3.0
O=C(O)c1ccc2c3c(cccc13)C(=O)N(c1ccccc1)C2=O	nt	0.94	99.0	-2.8	1	0.1
SMILES	sdo1 growth	NF-kB expr up	STAT1 act	FLuc inhib CS	FLuc act counter	APP 5'UTR act
CCC(=O)Nc1cccc(C(=O)/C=C/c2ccc(F)cc2)c1	nt	3.84*	102.2	18.8	0.8	21.7
Fc1ccc(-n2nnc(-c3nccs3)n2)cc1	nt	4.71*	107.3	75.5*	0.2	147.9*
COc1ccc(CN=Cc2c(O)[nH]c3ccccc23)cc1	nt	1.45	117.2	-3.9	1	2.1
Cc1nc(N)sc1-c1csc(Nc2ccc(Cl)cn2)n1	-3.22	1.33	113.7	0.0	1	-6.5
C/C(=N\NC(=O)c1cccc(F)c1)c1cccc(NC(=O)c2ccc(F)cc2)c1	nt	1.25	107.4	2.4	1	-1.9
CN1CCN(c2ccc(NC(=O)c3sc4ccccc4c3Cl)cc2)CC1	nt	2.71	114.6	36.8	0.6	182.5*
CCc1nc(N2CCN(C(=O)c3ccccc3)CC2)c2c3c(sc2n1)CCCC3	nt	0.63	91.3	-6.4	1.1	0.7
CC(=O)C1=C(O)C(=O)N(c2nccs2)C1c1ccc(F)cc1 (stereo unspecified)	0.48	1.35	89.0	-7.6	1.1	-8.0
Cn1c(-c2cccs2)nc2ccccc21	nt	1.42	142.3*	24.0	0.8	48.4
CC(C)CC(OC(=O)c1ccco1)C(=O)NC1CCCCC1 (stereo unspecified)	1.28	1.19	99.8	2.5	1	-0.4
CC(C)n1cc(NC(=O)c2cc(-c3ccccc3)on2)cn1	-0.53	2.85	131.3*	-0.4	1	-76.8
CCc1ccc2oc(-c3cccc(N)c3)nc2c1	-0.78	3.86*	115.9	86.1*	0.1	110.0
COCc1cc(C)nc(OCC(=O)N/N=C\c2cc(C)n(-c3cccc(C(F)(F)F)c3)c2C)c1C#N	2.08	1.19	101.5	-5.4	1.1	9.3
CCCn1c(C)cc(C(=O)COC(=O)c2nccnc2N)c1C	nt	2.12	70.2	78.1*	0.2	133.9
Cc1ccc(OC(=O)c2cccc(S(=O)(=O)N(C)C)c2)c(-n2nc3ccccc3n2)c1	-1.34	2.84	111.5	-2.2	1	31.6
CC1=NN(C(=O)CCc2ccc3c(c2)OCO3)C(O)(C(F)(F)F)C1 (stereo unspecified)	nt	1.72	104.3	-1.5	1	37.6
CCN(CC)C(=S)SCC(=O)NC12CC3CC(CC(C3)C1)C2	-1.49	0.99	106.6	-8.6	1.1	-0.2
O=C(C[n+]1ccc(C(=O)N/N=C/c2ccc(Cl)cc2Cl)cc1)c1ccccc1	0.41	1.16	98.6	-1.4	1	-13.1
Cc1c(C(=O)Nc2nc3ccccc3[nH]2)oc2ccccc12	-0.91	8.13*	162.5*	52.8*	0.5	181.7*
C[C@@H](C(=O)Nc1ccc2ccccc2c1)[C@H]1C[C@]1(C)[C@H](NC(=O)c1cccnc1)c1ccccc1	7.24*	0.64	103.5	-8.4	1.1	0.9
CCn1c(C)cc(C=C2C(=O)c3ccccc3C2=O)c1C	nt	3.42*	121.5	78.6*	0.2	155.6*
CCCCn1c(SCc2cc(=O)[nH]c3ccccc23)nc2c1c(=O)n(C)c(=O)n2C	-0.14	1.12	88.1	-0.7	1	-3.9
O=C(Nc1cccnc1)c1ccc(-c2ccccc2)cc1	nt	3.95*	111.9	51.2*	0.5	109.9
CC(C)c1ccc(NC(=O)C(=O)C2C(=O)Nc3ccccc32)cc1 (stereo unspecified)	nt	1.53	103.9	52.5*	0.5	1.9
O=C(NCCc1ccc(F)cc1)c1ccc([N+](=O)[O-])cc1	nt	2.19	137.2*	19.2	0.8	96.4
OC(C#Cc1ccccn1)c1cccs1 (stereo unspecified)	-0.17	1.42	99.2	6.5	0.9	-8.0
